Test results published in PMC9364358 (RSC Advances, 2022).

Experiments:
HDACs = experiment: Fluorometric HDAC activity assay; assay type: cell-based; conditions: MCF-7 cells, 30 μM, 2 h
How it was run: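 MCF-7 cells grown in RPMI-1640 with 10% FBS and 1% penicillin at 37 °C, 5% CO2, then seeded at 5 × 10^3 cells/well. After 24 h, medium was replaced, and HDAC substrate plus test compound (final 30 μM) or trichostatin A was added for 2 h. Developer mix was then added for 30 min at 37 °C, and fluorescence was read (ex 368 nm, em 442 nm).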

HDAC6 = molecular target: T1, HDAC6 (Homo sapiens, UniProt Q9UBN7); assay type: biochemical
T1 sequence (Q9UBN7 1-1215): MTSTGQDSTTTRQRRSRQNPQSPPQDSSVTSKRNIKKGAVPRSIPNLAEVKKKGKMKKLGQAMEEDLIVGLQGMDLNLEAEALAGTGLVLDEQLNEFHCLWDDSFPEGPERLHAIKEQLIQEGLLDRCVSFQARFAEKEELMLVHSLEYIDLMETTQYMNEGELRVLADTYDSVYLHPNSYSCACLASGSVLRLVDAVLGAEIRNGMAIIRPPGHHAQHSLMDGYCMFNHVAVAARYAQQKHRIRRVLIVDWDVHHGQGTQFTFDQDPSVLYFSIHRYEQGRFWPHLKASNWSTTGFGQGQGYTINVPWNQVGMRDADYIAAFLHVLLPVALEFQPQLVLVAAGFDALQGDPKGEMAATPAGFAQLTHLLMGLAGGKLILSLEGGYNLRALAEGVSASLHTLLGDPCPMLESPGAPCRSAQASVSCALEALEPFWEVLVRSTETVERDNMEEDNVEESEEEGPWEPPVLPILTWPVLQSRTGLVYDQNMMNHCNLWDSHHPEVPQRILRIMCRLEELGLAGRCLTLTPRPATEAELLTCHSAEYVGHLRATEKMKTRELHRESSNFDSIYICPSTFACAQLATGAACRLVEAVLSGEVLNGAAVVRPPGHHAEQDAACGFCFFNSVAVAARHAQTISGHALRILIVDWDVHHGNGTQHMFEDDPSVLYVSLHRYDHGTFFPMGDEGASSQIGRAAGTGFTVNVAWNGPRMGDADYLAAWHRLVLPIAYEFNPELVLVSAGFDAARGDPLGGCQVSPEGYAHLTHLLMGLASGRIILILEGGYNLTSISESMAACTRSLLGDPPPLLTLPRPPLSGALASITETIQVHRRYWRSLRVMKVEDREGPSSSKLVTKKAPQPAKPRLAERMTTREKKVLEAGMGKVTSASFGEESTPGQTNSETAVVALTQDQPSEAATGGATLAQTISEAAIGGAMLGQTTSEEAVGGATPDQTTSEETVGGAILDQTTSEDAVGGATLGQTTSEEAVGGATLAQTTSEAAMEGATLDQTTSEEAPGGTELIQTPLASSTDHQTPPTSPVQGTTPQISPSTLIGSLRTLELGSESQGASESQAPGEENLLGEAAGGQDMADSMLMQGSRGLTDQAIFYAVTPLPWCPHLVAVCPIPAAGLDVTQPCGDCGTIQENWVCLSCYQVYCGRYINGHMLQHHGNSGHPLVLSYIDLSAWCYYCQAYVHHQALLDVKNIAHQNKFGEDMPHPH
How it was run: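 HDAC6 enzyme was incubated 30 min with test compound at graded concentrations (DMSO) and HDAC substrate 2 (200 μM stock) in HDAC assay buffer with BSA (1 mg mL−1 stock). The reaction was stopped with HDAC assay developer for 15 min at room temperature, and fluorescence was read at 485/528 nm. A reference HDAC inhibitor served as positive control.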

MOPC-315 cell line = experiment: Cytotoxicity; assay type: cell-based

O=C(/C=C/c1cccc(S(=O)(=O)Nc2ccccc2)c1)NO [Belinostat]
pan-HDAC inhibitory activity (HDAC activity, fluorescence signal) (HDACs): the activity was decreased
inhibition at 5 µM (HDAC6): 64.5%
IC50 (MOPC-315 cell line; Mus musculus, MOPC 315, 24 h, MOPC-315 cell line, 24 h incubation): 318 ± 49 nM
Fold change (MOPC-315 cell line; potency relative to belinostat (belinostat = 1.000), MOPC-315): 1.000
